# Assay results pooled from the literature.
# Lines come from different studies, so protocols differ.
# Target: Serine/threonine-protein kinase TBK1 (TBK1, Homo sapiens, UniProt Q9UHD2)
# One construct used (Q9UHD2 1-729): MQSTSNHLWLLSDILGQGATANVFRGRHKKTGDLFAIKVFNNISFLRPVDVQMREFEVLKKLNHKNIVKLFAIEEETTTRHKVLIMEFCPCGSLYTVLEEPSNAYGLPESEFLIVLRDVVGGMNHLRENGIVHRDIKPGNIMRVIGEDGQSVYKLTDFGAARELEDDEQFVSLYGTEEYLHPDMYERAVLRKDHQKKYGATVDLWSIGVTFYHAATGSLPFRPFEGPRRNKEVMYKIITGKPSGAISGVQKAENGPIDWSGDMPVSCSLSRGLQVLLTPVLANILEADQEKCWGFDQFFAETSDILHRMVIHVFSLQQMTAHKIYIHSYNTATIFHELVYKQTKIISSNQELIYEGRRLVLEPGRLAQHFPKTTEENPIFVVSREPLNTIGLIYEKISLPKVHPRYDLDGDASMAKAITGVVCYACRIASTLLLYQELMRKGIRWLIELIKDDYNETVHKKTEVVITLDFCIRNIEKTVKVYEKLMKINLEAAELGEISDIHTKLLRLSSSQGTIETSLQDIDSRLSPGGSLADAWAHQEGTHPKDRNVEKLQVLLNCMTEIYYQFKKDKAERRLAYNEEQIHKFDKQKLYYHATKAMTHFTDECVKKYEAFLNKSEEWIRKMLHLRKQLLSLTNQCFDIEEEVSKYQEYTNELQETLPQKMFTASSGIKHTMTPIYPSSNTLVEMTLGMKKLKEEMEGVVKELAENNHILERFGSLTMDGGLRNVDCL
Structure (SMILES),effect on,technique,tested at,remaining binding [%]
O=C(O)[C@@H]1[C@@H](Cn2nnc3ccccc3c2=O)CC[C@H]1C(=O)c1ccc(OCCC2CCOCC2)cc1,cell-free assay,competition with immobilised ligand,1 µM,100
O=C(c1ccc(Nc2ncc(Cl)c(-c3cc4ccccc4s3)n2)cc1)N1CCC(N2CCCC2)CC1,binding,competition with immobilised ligand,1 µM,11
CN(C)c1nccc(-c2cnn3ncccc23)n1,binding,,1 µM,82
CNCc1ccccc1-c1csc([C@@H](C)Nc2nc(C)nc3cc(OC)c(OC)cc23)c1,cell-free assay,competition with immobilised ligand,1 µM,100
CNC(=O)[C@@H]1CC[C@@H](n2c(-c3ccc4cnccc4c3)nc3ccc(C(=O)NCc4cccc(C(N)=O)c4)cc32)C1,binding,competition with immobilised ligand,1 µM,95
F[C@@H]1CCN(c2nccc(-c3cnn4ncccc34)n2)C1,binding,,1 µM,84
O=C(c1ccc(Nc2ncc(Cl)c(-c3ccc(Cl)s3)n2)cc1)N1CCC(N2CCCC2)CC1,binding,competition with immobilised ligand,1 µM,0
O=C(NCC1CCOCC1)c1n[nH]cc1NC(=O)c1c(F)cccc1F,binding,competition with immobilised ligand,1 µM,96
O=C(NC[C@@H]1[C@H]2CN(C(=O)OCc3cc(C(F)(F)F)cc(C(F)(F)F)c3)C[C@@H]12)c1ccc2[nH]nnc2c1,cell-free assay,competition with immobilised ligand,1 µM,100
C[C@@H]1CCN(c2nccc(-c3cnn4ncccc34)n2)C1,binding,,1 µM,63
c1cncc(-c2cccc(Nc3nccc(NC4CCCCC4)n3)c2)c1,binding,competition with immobilised ligand,10 µM,62
Cc1cnc(Nc2ccc(C(=O)N3CCC(N4CCCC4)CC3)cc2)nc1-c1cc2ccccc2s1,binding,competition with immobilised ligand,1 µM,4.5
CC1=C(C#N)C(c2ccc3c(c2)c(NC(=O)c2ccccc2C)nn3C)C(C#N)=C(C)N1,cell-free assay,competition with immobilised ligand,1 µM,69
COc1cnc(Nc2cccc(S(N)(=O)=O)c2)nc1N1CCN(c2ccccc2)C(=O)C1,binding,competition with immobilised ligand,1 µM,61
CN(C)c1ncc(F)c(-c2cnn3ncccc23)n1,binding,,1 µM,86
C=CC(=O)N1CCC(C(=O)NCC(=O)N2CCN(c3nc(-c4cnc(N)nc4C(F)F)nc(N4CCOCC4)n3)CC2)CC1,binding,competition with immobilised ligand,1 µM,91
CS(=O)(=O)N1CCCC(NC(=O)[C@H](CCC2CCCCC2)NC(=O)c2ccc(CNC(=O)c3cnc4ccccn34)cc2)C1 (stereo partly drawn),cell-free assay,competition with immobilised ligand,0.1 µM,75
CN(c1nccc(-c2cnn3ncccc23)n1)C1CC1,binding,,1 µM,100
C[C@@H](c1ccc(-n2cnc3c(N)ncnc32)cc1)N1CCc2nn(C)c(Cc3ccccc3)c2C1=O,binding,competition with immobilised ligand,0.1 µM,98
CC(=O)N1CCC(c2ccc(C(=O)NC(=N)N)cc2C(F)(F)F)CC1,cell-free assay,competition with immobilised ligand,1 µM,100
N[C@@H]1CCN(c2nccc(-c3cnn4ncccc34)n2)C1,binding,,1 µM,97
